Reference: ChEMBL document CHEMBL2380310, “Discovery of 7-oxopyrazolo[1,5-a]pyrimidine-6-carboxamides as potent and selective CB(2) cannabinoid receptor inverse agonists” (J Med Chem, 2013)
Calls of active or inactive are those of the source. The calls are words filed in the database; no cut-off is given here.

Tests used:
[1] = target: T1, Cannabinoid receptor 2 (Homo sapiens, UniProt P34972); test: Displacement of [3H]CP-55940 from human CB2 receptor expressed in CHO cell membrane after 60 mins by scintillation counting analysis; type: cell membranes
Method in brief: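 Human CB₂-expressing CHO cell membranes in 50 mM Tris-HCl, 0.5% BSA, 5 mM MgCl₂, 1 mM EDTA, pH 7.4. Binding of 0.5 nM [³H]CP-55,940 competed with 1 nM–10 μM compound for 60 min at 30 °C, then GF/C filtration and scintillation counting. Ki by Cheng-Prusoff from IC50; mean SEM of n = 4.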

[2] = target: T1, Cannabinoid receptor 2; test: Inverse agonist activity at human CB2 receptor expressed in CHO cell membrane assessed as increase in forskolin-stimulated cAMP production at 1 uM by scintillation counting analysis relative to WIN55212-2
Method in brief: (§1)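 Whole hCB₂ CHO cells (1 × 10⁶/assay) in HEPES-buffered saline with glucose, pH 7.4, preincubated 10 min at 37 °C with 0.5 mM Ro 20-1724. Compound at 1 or 10 μM with 1 μM forskolin. Stopped with cold 6% TCA, ether-extracted; cAMP measured by [³H]cAMP competition binding with adrenal binding protein. Expressed as % increase versus WIN 55,212-2 (set −100%); n = 4.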

[3] = target: T2, Cannabinoid receptor 2 (Rattus norvegicus, UniProt Q9QZN9); test: Displacement of [3H]CP-55940 from Sprague-Dawley rat spleen CB2 receptor after 60 mins by scintillation counting analysis
T2 sequence (Q9QZN9 whole entry): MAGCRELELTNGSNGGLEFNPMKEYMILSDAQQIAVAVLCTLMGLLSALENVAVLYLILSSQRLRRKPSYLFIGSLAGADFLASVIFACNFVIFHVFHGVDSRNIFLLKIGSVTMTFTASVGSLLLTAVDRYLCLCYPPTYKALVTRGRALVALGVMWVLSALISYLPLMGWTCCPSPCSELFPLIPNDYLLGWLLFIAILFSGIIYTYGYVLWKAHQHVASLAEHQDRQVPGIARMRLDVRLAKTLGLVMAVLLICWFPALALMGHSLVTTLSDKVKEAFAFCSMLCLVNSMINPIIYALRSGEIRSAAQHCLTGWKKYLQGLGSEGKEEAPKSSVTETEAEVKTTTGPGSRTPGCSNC
Method in brief: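 Competed against 0.5 nM [³H]CP-55,940 using 1 nM–10 μM compound for 60 min at 30 °C. Bound ligand collected on GF/C filters and counted. Ki from IC50 by Cheng-Prusoff; mean SEM of n = 4.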

[4] = target: T3, Cannabinoid receptor 1 (Homo sapiens, UniProt P21554); test: Displacement of [3H]CP-55940 from human CB1 receptor expressed in CHO cell membrane after 90 mins by scintillation counting analysis; type: cell membranes
Method in brief: (§2)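 Membranes from CHO cells stably expressing human CB₁ (G418-maintained), suspended in 50 mM Tris-HCl, 0.5% BSA, 5 mM MgCl₂, 2.5 mM EDTA, pH 7.4. Displacement of 0.5 nM [³H]CP-55,940 by 1 nM–10 μM compound, 90 min, 30 °C. Filtration on GF/C, scintillation counting. Cheng-Prusoff Ki, LIGAND fitting; mean SEM, n = 4.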

[5] = target: Cannabinoid receptor 1 (Rattus norvegicus, UniProt P20272); test: Displacement of [3H]CP-55940 from Sprague-Dawley rat brain CB1 receptor after 90 mins by scintillation counting analysis
Method in brief: (§3)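 Competition with [³H]CP-55,940 (1.0 nM stated in rat CB₁ section; 0.5 nM in general protocol) against 1 nM–10 μM compound, 90 min at 30 °C. GF/C filtration, scintillation counting. Ki via Cheng-Prusoff; mean SEM, n = 4.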

[6] = target: T1, Cannabinoid receptor 2; test: Inverse agonist activity at human CB2 receptor expressed in CHO cell membrane assessed as increase in forskolin-stimulated cAMP production at 10 uM by scintillation counting analysis relative to WIN55212-2; method in brief: as §1
[7] = species on record: Homo sapiens; test: Selectivity index, ratio of Ki for human CB1 receptor to Ki for human CB2 receptor
[8] = target: T1, Cannabinoid receptor 2; test: Inverse agonist activity at human CB2 receptor expressed in CHO cell membrane assessed as increase in forskolin-stimulated cAMP production by scintillation counting analysis; type: functional, cell membranes
[9] = target: T1, Cannabinoid receptor 2; test: Inverse agonist activity at human CB2 receptor expressed in CHO cell membrane assessed as increase in forskolin-stimulated cAMP production at 1 to 10 uM by scintillation counting analysis in presence of WIN55212-2
[10] = target: Cannabinoid receptor 1 (Rattus norvegicus) (UniProt P20272); test: Displacement of [3H]CP-55940 from Sprague-Dawley rat brain CB1 receptor at > 10 uM after 90 mins by scintillation counting analysis; method in brief: as §3
[11] = target: T3, Cannabinoid receptor 1; test: Displacement of [3H]CP-55940 from human CB1 receptor expressed in CHO cell membrane at > 10 uM after 90 mins by scintillation counting analysis; type: cell membranes; method in brief: as §2

T1 sequence (P34972 whole entry): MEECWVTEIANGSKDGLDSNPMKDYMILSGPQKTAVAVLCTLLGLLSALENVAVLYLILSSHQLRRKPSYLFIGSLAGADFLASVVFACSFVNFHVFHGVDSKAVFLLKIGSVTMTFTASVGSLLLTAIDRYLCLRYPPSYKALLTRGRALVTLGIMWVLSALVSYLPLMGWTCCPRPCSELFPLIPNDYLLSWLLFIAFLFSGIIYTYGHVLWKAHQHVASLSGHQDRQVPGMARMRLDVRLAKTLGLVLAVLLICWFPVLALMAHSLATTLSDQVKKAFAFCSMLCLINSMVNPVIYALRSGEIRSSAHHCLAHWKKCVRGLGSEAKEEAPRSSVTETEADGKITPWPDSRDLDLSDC
T3 sequence (P21554 whole entry): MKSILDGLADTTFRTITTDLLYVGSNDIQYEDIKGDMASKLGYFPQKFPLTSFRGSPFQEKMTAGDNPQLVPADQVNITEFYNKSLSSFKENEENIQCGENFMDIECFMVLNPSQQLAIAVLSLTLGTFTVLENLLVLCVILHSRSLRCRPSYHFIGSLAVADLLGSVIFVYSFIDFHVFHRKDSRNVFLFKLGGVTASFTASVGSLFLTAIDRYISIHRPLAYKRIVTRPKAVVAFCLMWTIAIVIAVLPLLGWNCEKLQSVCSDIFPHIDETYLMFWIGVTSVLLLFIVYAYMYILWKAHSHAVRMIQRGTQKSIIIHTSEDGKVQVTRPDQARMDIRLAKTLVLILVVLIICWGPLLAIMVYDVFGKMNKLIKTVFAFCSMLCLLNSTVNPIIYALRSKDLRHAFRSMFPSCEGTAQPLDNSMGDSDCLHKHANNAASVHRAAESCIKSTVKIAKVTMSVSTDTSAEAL
Cannabinoid receptor 1 (Rattus norvegicus, UniProt P20272), sequence (P20272 whole entry): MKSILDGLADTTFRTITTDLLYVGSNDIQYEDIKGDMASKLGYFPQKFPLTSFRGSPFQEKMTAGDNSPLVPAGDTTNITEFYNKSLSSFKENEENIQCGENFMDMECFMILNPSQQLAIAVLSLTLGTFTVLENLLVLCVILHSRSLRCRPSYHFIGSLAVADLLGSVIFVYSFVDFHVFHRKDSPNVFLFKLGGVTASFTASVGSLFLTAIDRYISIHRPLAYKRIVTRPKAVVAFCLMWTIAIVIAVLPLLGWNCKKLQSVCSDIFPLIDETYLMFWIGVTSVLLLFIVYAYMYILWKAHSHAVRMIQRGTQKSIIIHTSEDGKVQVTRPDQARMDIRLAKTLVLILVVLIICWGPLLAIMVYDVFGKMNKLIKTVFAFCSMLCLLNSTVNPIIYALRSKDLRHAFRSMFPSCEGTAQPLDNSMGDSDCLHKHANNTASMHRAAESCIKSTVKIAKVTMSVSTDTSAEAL
Cannabinoid receptor 1 (Rattus norvegicus), sequence (P20272 whole entry): as above

Structure (SMILES)	Ki [1]	Activity [2]	Ki [3]	Ki [4]	Ki [5]	Activity [6]	Ratio Ki [7]	EC50 [8]	Activity [9]	Activity [10]	Activity [11]
CCCCCn1cc(C(=O)NC2CCCCCC2)c(=O)n2nc(C(C)(C)C)cc12	7.22 nM	151%	7.52 nM	605 nM	650 nM	213%	84	351 nM			
CCCCCn1cc(C(=O)NC23CC4CC(CC(C4)C2)C3)c(=O)n2nc(CC)cc12	0.84 nM	173%	0.96 nM	120 nM	150 nM	243%	143	95 nM	Active		
CCCCCn1cc(C(=O)NC23CC4CC(CC(C4)C2)C3)c(=O)n2nc(-c3ccccc3)cc12	2.56 nM	163%	2.74 nM	> 10000 nM	> 10000 nM	195%	> 3910	195 nM		40%	43%
CCCCCn1cc(C(=O)NC23CC4CC(CC(C4)C2)C3)c(=O)n2nc(-c3ccoc3)cc12	10.1 nM	56%	12.4 nM	> 10000 nM	> 10000 nM	92%	> 990			17%	19%
CCCCCn1cc(C(=O)NC2CCCCCC2)c(=O)n2nc(-c3ccco3)cc12	6.57 nM	42%	7.23 nM	> 10000 nM	> 10000 nM	88%	> 1520			20%	16%
CCCCCn1cc(C(=O)NC2CCCCCC2)c(=O)n2nc(-c3ccc(Cl)cc3)cc12	6.31 nM	121%	6.53 nM	> 10000 nM	> 10000 nM	162%	> 1580			47%	40%
CCCCCn1cc(C(=O)NC23CC4CC(CC(C4)C2)C3)c(=O)n2nc(-c3cc(C)cs3)cc12	15 nM	71%	18 nM	> 10000 nM	> 10000 nM	97%	> 666			15%	13%
CCCCCn1cc(C(=O)NC2CCCCC2)c(=O)n2nc(-c3ccco3)cc12	9.52 nM	73%	10.4 nM	> 10000 nM	> 10000 nM	103%	> 1050			30%	21%
CCCCCn1cc(C(=O)NC23CC4CC(CC(C4)C2)C3)c(=O)n2nc(C)c(-c3ccccc3)c12	181 nM	34%	214 nM	> 10000 nM	> 10000 nM	51%	> 55			15%	15%
CCCCCn1cc(C(=O)NC2CCCCCC2)c(=O)n2nc(-c3ccccc3Cl)cc12	10.3 nM	53%	12.3 nM	> 10000 nM	> 10000 nM	69%	> 970			42%	35%
CCCCCn1cc(C(=O)NC23CC4CC(CC(C4)C2)C3)c(=O)n2nc(-c3ccc(C)cc3)cc12	3.41 nM	138%	3.82 nM	> 10000 nM	> 10000 nM	168%	> 2930			45%	38%
CCCCCn1cc(C(=O)NC2CCCCC2)c(=O)n2nc(-c3ccc(Cl)cc3)cc12	55 nM	79%	58 nM	> 10000 nM	> 10000 nM	94%	> 181			8%	15%
CCCCCn1cc(C(=O)NC23CC4CC(CC(C4)C2)C3)c(=O)n2nc(-c3ccc(Cl)cc3Cl)cc12	30 nM	87%	35 nM	> 10000 nM	> 10000 nM	112%	> 333			40%	37%
CCCCCn1cc(C(=O)NC23CC4CC(CC(C4)C2)C3)c(=O)n2nc(-c3ccco3)cc12	4.92 nM	107%	5.14 nM	> 10000 nM	> 10000 nM	124%	> 2030			40%	34%
